The values that follow come from ChEMBL document CHEMBL4049392, “New azole derivatives showing antimicrobial effects and their mechanism of antifungal activity by molecular modeling studies” (Eur J Med Chem, 2017).

Series [1] deals with Candida albicans. In words: Anti-fungal activity against Candida albicans ATCC 90028 after 48 hrs by broth microdilution method. It is filed as functional. The settings on record: ATCC 90028, 48 h. Summed up:
(§1)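 CLSI broth microdilution in RPMI 1640 (with glutamine, without bicarbonate) buffered to pH 7.0 with MOPS. Inoculum was prepared from 24 h Sabouraud dextrose agar subcultures, final 0.5 to 2.5 10^3 cfu/mL. Twofold dilutions were made from DMSO stocks. Incubated 35 °C for 48 h. MIC was the lowest concentration with no visible growth; for the fluconazole reference, MIC was taken at about 80% growth inhibition versus control.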
(Dilution methods test growth across graded concentrations, often in twofold steps.)

Another series concerns Pichia kudriavzevii. Briefly: Anti-fungal activity against Candida krusei ATCC 6258 after 48 hrs by broth microdilution method. It is filed as functional. Conditions: ATCC 6258, 48 h. In short, it runs like this: as §1
The next series has as its system Candida parapsilosis. In words: Anti-fungal activity against Candida parapsilosis ATCC 90018 after 48 hrs by broth microdilution method. Conditions: Lodderomyces parapsilosis, ATCC 90018, 48 h. It is filed as functional. Summed up: as §1
Another series relates to Nakaseomyces glabratus. Briefly: Anti-fungal activity against drug-resistant Candida glabrata after 48 hrs by broth microdilution method. It is filed as functional. In short, it runs like this:
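Clinical resistant C. glabrata isolate, stored frozen in glycerol and subcultured twice on Sabouraud dextrose agar. CLSI broth microdilution in RPMI 1640 (glutamine, no bicarbonate) buffered to pH 7.0 with MOPS. Inoculum from 24 h subcultures, final 0.5 to 2.5 x10^3 cfu/mL. DMSO-dissolved compounds in twofold dilutions, 35 C for 48 h. MIC is the lowest concentration giving complete visual growth inhibition; fluconazole reference read at about 80% inhibition.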

The test system of series [2] is Candida albicans. Briefly: Antibiofilm activity against Candida albicans SC5314 after 24 hrs by spectrophotometric method. It is filed as functional. Summed up: (§2)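 Biofilms were grown on Calgary device pegs from a 10^6 cfu/mL inoculum for 24 h at 37 °C. Pegs were rinsed in saline, then challenged with twofold dilutions for 24 h at 35 °C. Biofilm was recovered by 5 min sonication into RPMI 1640 with 2% glucose and incubated overnight. OD was read at 550 nm plus visual turbidity. MBEC was the lowest concentration preventing regrowth. MBIC was the minimum concentration preventing initial biofilm formation, judged by visual turbidity.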

The next series concerns Staphylococcus aureus. In words: Antibacterial activity against Staphylococcus aureus ATCC 29213 after 18 to 24 hrs by broth microdilution method. It is filed as functional. Summed up: (§3)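 CLSI broth microdilution in Mueller Hinton broth, with inoculum from 24 h Mueller Hinton agar subcultures, final about 5 10^5 cfu/mL. Compounds were dissolved in DMSO and tested as twofold dilutions in wells. Plates were incubated at 35 °C for 18–24 h. MIC was read as the lowest concentration completely inhibiting visible growth. Ciprofloxacin was the reference.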

A further series relates to Enterococcus faecalis. Briefly: Antibacterial activity against Enterococcus faecalis ATCC 29212 after 18 to 24 hrs by broth microdilution method. It is filed as functional. In short, it runs like this:
as §3

Another series deals with Escherichia coli. Briefly: Antibacterial activity against Escherichia coli ATCC 25922 after 18 to 24 hrs by broth microdilution method. It is filed as functional. Summed up: as §3
The next series relates to Pseudomonas aeruginosa. Briefly: Antibacterial activity against Pseudomonas aeruginosa ATCC 27853 after 18 to 24 hrs by broth microdilution method. It is filed as functional. Summed up:
as §3

Series [3] can be described thus: Cytotoxicity against human U937 cells assessed as cell viability at 10 to 100 ug/ml after 48 hrs by MTT assay relative to control. It is filed as cell-based, U-937. Conditions: read-out: Activity. In short, it runs like this:
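U937 human monocytic cells, 4 10^3 per well in RPMI-1640 with 10% FBS, L-glutamine, penicillin and streptomycin, at 37 °C and 5% CO2. Compounds in DMSO were added at five final concentrations for 48 h, in triplicate. MTT was added for 4 h, formazan was dissolved overnight in SDS/23% DMF, and OD was read at 570 nm. Results are % reduction in viable cells versus control.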
A general note: Tetrazolium assays rely on reduction of a dye to a coloured formazan, in cell work by metabolically active cells.

In series [4] the test system is Candida albicans. Briefly: Antibiofilm activity against Candida albicans SC5314 after 24 hrs by turbidity assay. It is filed as functional. In short, it runs like this: as §2

Broadly, the MIC is the lowest concentration that inhibits growth of the organism. `Cl.O=C(OC(Cn1ccnc1)c1ccc(Cl)cc1)c1ccc(-c2ccccc2)cc1` (configuration not stated): the MIC worked out at 0.25 µg/mL in the series with Candida albicans [1]; 4 µg/mL against Pichia kudriavzevii; 0.25 µg/mL in the series on Candida parapsilosis; 4 µg/mL with Nakaseomyces glabratus; 512 µg/mL in the series with Staphylococcus aureus; 256 µg/mL with Enterococcus faecalis. The MIC turned out to be 512 µg/mL against Escherichia coli and 256 µg/mL against Pseudomonas aeruginosa. For the same compound, in the series on Candida albicans [2], the MBEC turned out to be 512 µg/mL. In addition, the viability at 48 h in [3] lay in the range of 70 to 80%. This compound displayed an MBIC with Candida albicans [4] of 4 µg/mL.
As to `CCCCC(=O)OC(Cn1ccnc1)c1ccc(Cl)cc1.Cl` (configuration not stated), the MIC in the series with Candida albicans [1] worked out at 0.5 µg/mL; against Pichia kudriavzevii, 8 µg/mL; against Candida parapsilosis, 0.5 µg/mL; in the series on Nakaseomyces glabratus it was 0.25 µg/mL; in the series on Staphylococcus aureus, 32 µg/mL; against Enterococcus faecalis it was 128 µg/mL. Also, the MIC with Escherichia coli was found to be 512 µg/mL; against Pseudomonas aeruginosa, 256 µg/mL. The compound further had an MBEC in the series with Candida albicans [2] of 1024 µg/mL. Further, in [3], the viability at 48 h was 70 to 80%. Also, the MBIC in the series with Candida albicans [4] is 8 µg/mL.
On to `Cl.O=C(OC(Cn1ccnc1)c1ccccc1)c1ccc(-c2ccccc2)cc1` (configuration not stated), for which the MIC with Candida albicans [1] was determined as 0.125 µg/mL; in the series with Pichia kudriavzevii, 8 µg/mL; in the series on Candida parapsilosis, 0.125 µg/mL; in the series on Nakaseomyces glabratus, 2 µg/mL; against Staphylococcus aureus it was 512 µg/mL; in the series on Enterococcus faecalis it was 128 µg/mL. Further, the MIC is 512 µg/mL with Escherichia coli and 256 µg/mL in the series on Pseudomonas aeruginosa. The compound also returned an MBEC in the series on Candida albicans [2] of 1024 µg/mL. Moreover, in [3], the viability at 48 h was in the range of 70 to 80%. In the series on Candida albicans [4], this compound showed an MBIC of 8 µg/mL.
For `CCC(=O)OC(Cn1ccnc1)c1ccc(Cl)cc1.Cl` (configuration not stated), the MIC came out at 4 µg/mL in the series on Candida albicans [1]; 32 µg/mL with Pichia kudriavzevii; 4 µg/mL against Candida parapsilosis; 32 µg/mL against Nakaseomyces glabratus; 256 µg/mL against Staphylococcus aureus; 256 µg/mL in the series with Enterococcus faecalis. The MIC with Escherichia coli was 512 µg/mL; with Pseudomonas aeruginosa, 256 µg/mL. Moreover, in [3], the viability at 48 h fell in the range of 70 to 80%.
With `Cl.O=C(/C=C/c1ccccc1)OC(Cn1ccnc1)c1ccccc1` (configuration not stated), the MIC against Candida albicans [1] came to 1 µg/mL; against Pichia kudriavzevii, 16 µg/mL; in the series with Candida parapsilosis, 1 µg/mL; in the series on Nakaseomyces glabratus, 8 µg/mL; against Staphylococcus aureus, 8 µg/mL; against Enterococcus faecalis, 64 µg/mL. Also, the MIC with Escherichia coli stood at 512 µg/mL; against Pseudomonas aeruginosa, 256 µg/mL. In the series with Candida albicans [2], this compound gave an MBEC of 1024 µg/mL. The viability at 48 h in series [3] lay in the range of 70 to 80%. This compound also came in with an MBIC in the series with Candida albicans [4] of 8 µg/mL.
In the case of `CC(C)CC(=O)OC(Cn1ccnc1)c1ccc(Cl)cc1.Cl` (configuration not stated), the minimum inhibitory concentration (MIC) came out at 0.25 µg/mL in the series with Candida albicans [1]; 4 µg/mL against Pichia kudriavzevii; 0.25 µg/mL with Candida parapsilosis; 1 µg/mL in the series with Nakaseomyces glabratus; 32 µg/mL in the series with Staphylococcus aureus; 128 µg/mL against Enterococcus faecalis. The MIC against Escherichia coli was determined as 512 µg/mL; against Pseudomonas aeruginosa, 256 µg/mL. In the series with Candida albicans [2], the MBEC worked out at 1024 µg/mL. Also, the viability at 48 h in [3] was 70 to 80%. In the series on Candida albicans [4], the MBIC turned out to be 8 µg/mL.
Take `C/C=C/C=C/C(=O)OC(Cn1ccnc1)c1ccc(Cl)cc1.Cl` (configuration not stated): the MIC with Candida albicans [1] turned out to be 0.5 µg/mL; in the series on Pichia kudriavzevii it was 8 µg/mL; against Candida parapsilosis it was 1 µg/mL; in the series with Nakaseomyces glabratus, 4 µg/mL; against Staphylococcus aureus, 16 µg/mL; against Enterococcus faecalis, 128 µg/mL. The MIC was found to be 512 µg/mL with Escherichia coli and 256 µg/mL in the series on Pseudomonas aeruginosa. Besides, the MBEC in the series with Candida albicans [2] turned out to be 1024 µg/mL. Further, the viability at 48 h in series [3] lay in the range of 70 to 80%. The MBIC in the series on Candida albicans [4] amounted to 8 µg/mL.
On to `CCCC(=O)OC(Cn1ccnc1)c1ccc(Cl)cc1.Cl` (configuration not stated), for which the MIC in the series with Candida albicans [1] amounted to 0.5 µg/mL; in the series with Pichia kudriavzevii, 4 µg/mL; in the series with Candida parapsilosis, 1 µg/mL; with Nakaseomyces glabratus, 16 µg/mL; against Staphylococcus aureus, 64 µg/mL; against Enterococcus faecalis, 256 µg/mL. For the same compound, the MIC against Escherichia coli is 512 µg/mL; with Pseudomonas aeruginosa, 256 µg/mL. In the series with Candida albicans [2], this compound came in with an MBEC of 1024 µg/mL. The viability at 48 h in series [3] was in the range of 70 to 80%. This compound also displayed an MBIC in the series with Candida albicans [4] greater than 32 µg/mL.
As for `Cl.O=C(OC(Cn1ccnc1)c1ccc(Cl)cc1)C1CCCCC1` (configuration not stated), the MIC with Candida albicans [1] was 1 µg/mL; against Pichia kudriavzevii, 8 µg/mL; with Candida parapsilosis, 1 µg/mL; in the series with Nakaseomyces glabratus, 0.5 µg/mL; with Staphylococcus aureus, 256 µg/mL; against Enterococcus faecalis it was 512 µg/mL. For the same compound, the values for the MIC in the series on Escherichia coli and against Pseudomonas aeruginosa were 256 µg/mL and 1020 µg/mL, respectively. The compound also gave an MBEC with Candida albicans [2] of 512 µg/mL. Also, the viability at 48 h in series [3] fell in the range of 70 to 80%. The compound further displayed an MBIC in the series with Candida albicans [4] of 8 µg/mL.
